Data published in ChEMBL document CHEMBL1177850, “Design, synthesis and antiproliferative activity of styryl lactones related to (+)-goniofufurone” (Eur J Med Chem, 2010).

Tests used:
Type in all cases: functional, cell-based
HL-60 = test: Antiproliferative activity against human HL60 cells after 72 hrs by MTT assay; details: HL-60, 72 h
Outline: (§1)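 Exponentially growing cells were counted by trypan blue exclusion and seeded at 10^4 cells/well in 96-well plates to keep growth logarithmic. Cells were exposed to compound for 72 h, then read by tetrazolium (MTT) colorimetry. IC50 is the concentration giving 50% growth inhibition versus untreated control. Values are means (SD) of three independent experiments, each in quadruplicate.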

HeLa = test: Antiproliferative activity against human HeLa cells after 72 hrs by MTT assay
Outline: (§2)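 Seeded at 5 × 10^3 cells/well in 96-well plates after harvesting in exponential growth and trypan blue counting. MRC-5 are normal foetal lung fibroblasts. Exposure was 72 h, with MTT colorimetric read-out. Results are means (SD) of three independent experiments done in quadruplicate.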

Raji = test: Antiproliferative activity against human Raji cells after 72 hrs by MTT assay
Outline: as §1, with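 “colorimetry.” for “colorimetry. IC50 is the concentration giving 50% growth inhibition versus untreated control.”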

K562 = test: Antiproliferative activity against human K562 cells after 72 hrs by MTT assay; details: K562, 72 h
Outline: as §1, with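 “colorimetry.” for “colorimetry. IC50 is the concentration giving 50% growth inhibition versus untreated control.”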

MRC5 = test: Antiproliferative activity against human MRC5 cells after 72 hrs by MTT assay; details: MRC5, 72 h; outline: as §2
Jurkat = test: Antiproliferative activity against human Jurkat cells after 72 hrs by MTT assay; outline: as §1

| Compound | IC50 (HL-60) [nM] | IC50 (HeLa) [nM] | IC50 (Raji) [nM] | IC50 (K562) [nM] | IC50 (Jurkat) [nM] | IC50 (MRC5) [nM] |
| --- | --- | --- | --- | --- | --- | --- |
| O=C1C[C@H]2O[C@H]([C@H](O)c3ccccc3)[C@H](O)[C@H]2O1 | > 100000 | 8320 | 18400 | 410 | 32500 | > 100000 |
| O=C(/C=C/c1ccccc1)O[C@H](c1ccccc1)[C@H]1O[C@@H]2CC(=O)O[C@@H]2[C@H]1O [(+)-CRASSALACTONE C] | > 100000 |  |  | 3560 |  | > 100000 |

The next compounds have a lower IC50 (HL-60) than those just listed; values first:

| IC50 (HL-60) [nM] | IC50 (HeLa) [nM] | IC50 (Raji) [nM] | IC50 (K562) [nM] | IC50 (Jurkat) [nM] | Compound | IC50 (MRC5) [nM] |
| --- | --- | --- | --- | --- | --- | --- |
| 43800 | 4420 | 1030 | 510 | 2520 | O=C1CC2O[C@H](Cc3ccccc3)C(O)C2O1 (single isomer, unassigned) | > 100000 |
| 120 | 5690 | 1010 | 230 | 360 | O=C1C[C@H]2O[C@H]([C@H](OC(=O)c3ccccc3)c3ccccc3)[C@H](O)[C@H]2O1 | > 100000 |
| 90 | 2340 | 2210 | 540 | 2230 | O=C1CC[C@@H]([C@@H](O)[C@H](O)[C@H](O)c2ccccc2)O1 | > 100000 |
